Laboratory results from publication PMC6771261 (Journal of natural products, 2019).

Assays:
[1] = system: HRECs; assay: Matrigel based tube formation assay; type: cell-based, human; settings: HRECs on Matrigel, 8 hours, different concentrations
Summary of the method: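 HRECs (passage 5–8) in EGM-2 were seeded at 15,000 cells per well onto Matrigel-coated wells, with DMSO vehicle or a range of test compound concentrations. A known antiangiogenic homoisoflavonoid served as positive control. After 8 h, wells were imaged and tube length was quantified by image analysis. Mean ± SEM, n=3–6 wells, duplicate experiments; one-way ANOVA with Dunnett's post hoc test vs DMSO.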

[2] = system: Y79 retinoblastoma cells; settings: read-out: GI50 (Y79); as reported; cited from earlier work
[3] = system: HUVECs (human umbilical vein endothelial cells); settings: read-out: GI50 (HUVEC); as reported; cited from earlier work
[4] = system: HRECs (human retinal microvascular endothelial cells); settings: read-out: GI50 (HREC); as reported; cited from earlier work
[5] = system: 92–1 uveal melanoma cells; settings: read-out: GI50 (92–1); as reported; cited from earlier work

SMILES | ability of HRECs to form tubes (tubule length compared to DMSO control) [1] | GI50 [2] [µM] | GI50 [3] [nM] | GI50 [4] [nM] | GI50 [5] [µM]
COc1ccc(C[C@@H]2COc3cc(OC)c(OC)c(OC)c3C2=O)cc1O [Compound 45, 5,6,7-trimethoxy-3(R)-(3ʹhydroxy-4ʹ-methoxybenzyl)-4-chromanone] | effective |  |  |  | 
COc1ccc(/C=C2\COc3cc(OC)c(OC)c(O)c3C2=O)cc1O [Compound 48, (E)-5-hydroxy-6,7-trimethoxy-3-(3ʹhydroxy-4ʹ-methoxybenzylidene)-4-chromanone] | effective |  |  |  | 
CCOc1ccc(C(=O)/C=C/c2ccc(OC)c(OC)c2)c(O)c1C [Compound 50, (E)-3-(3,4-dimethoxylphenyl)-1-(4-ethoxy-2-hydroxy-3-methyl-phenyl)prop-2-en-1-one] | effective |  |  |  | 
COc1ccc(CC2COc3cc(O)c(OC)c(O)c3C2=O)cc1O (stereo not shown) [cremastranone] |  | 9.8 | 380 | 220 | 48
